pIC50, pKi: −log10 of the molar value.
Legend:
Candida antarctica [1] = assay: Inhibition of Candida antarctica lipase at 3 uM using 4-NA as substrate preincubated for 20 mins before the addition of substrate
Method in brief: (§1)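 Candida antarctica lipase in 50 mM Tris-HCl pH 8.0 was preincubated with compound at 37 °C for 20 min. Reaction started with 4-NA ([…] as added). Absorbance at 415 nm was read kinetically at 37 °C for 10 min at 1-min intervals. Relative inhibition was taken as the ratio of linear-range slopes, compound over blank.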

Acetylcholinesterase = Acetylcholinesterase (Electrophorus electricus, UniProt O42275); assay: Inhibition of Electrophorus electricus AChE using acetylthiocholine iodide as substrate preincubated for 20mins before the addition of substrate by Ellman's method; conditions: for pKi: read-out: Ki
Sequence of Acetylcholinesterase (O42275 whole entry): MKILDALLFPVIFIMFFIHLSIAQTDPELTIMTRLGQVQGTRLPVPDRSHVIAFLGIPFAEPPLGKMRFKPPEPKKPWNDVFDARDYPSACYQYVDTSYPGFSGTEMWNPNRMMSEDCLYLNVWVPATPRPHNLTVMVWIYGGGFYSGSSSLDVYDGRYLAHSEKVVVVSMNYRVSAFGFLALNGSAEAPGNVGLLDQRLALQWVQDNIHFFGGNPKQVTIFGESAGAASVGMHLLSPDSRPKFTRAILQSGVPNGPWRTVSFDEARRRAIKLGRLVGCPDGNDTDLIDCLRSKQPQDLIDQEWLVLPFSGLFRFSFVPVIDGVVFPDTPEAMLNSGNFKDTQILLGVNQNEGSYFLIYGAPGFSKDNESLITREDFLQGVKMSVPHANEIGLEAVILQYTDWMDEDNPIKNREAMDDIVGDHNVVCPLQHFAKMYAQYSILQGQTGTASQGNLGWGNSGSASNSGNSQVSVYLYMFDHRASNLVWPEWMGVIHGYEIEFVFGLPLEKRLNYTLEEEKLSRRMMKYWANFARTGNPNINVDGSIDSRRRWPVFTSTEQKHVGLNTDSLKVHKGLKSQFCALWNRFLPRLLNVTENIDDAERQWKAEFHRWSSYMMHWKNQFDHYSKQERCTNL

Cholinesterase = Cholinesterase (Equus caballus, UniProt P81908); assay: Inhibition of equine serum BChE using butyrylthiocholine iodide as substrate preincubated for 20mins before the addition of substrate by Ellman's method; conditions: for pKi: read-out: Ki
Sequence of Cholinesterase (P81908 whole entry): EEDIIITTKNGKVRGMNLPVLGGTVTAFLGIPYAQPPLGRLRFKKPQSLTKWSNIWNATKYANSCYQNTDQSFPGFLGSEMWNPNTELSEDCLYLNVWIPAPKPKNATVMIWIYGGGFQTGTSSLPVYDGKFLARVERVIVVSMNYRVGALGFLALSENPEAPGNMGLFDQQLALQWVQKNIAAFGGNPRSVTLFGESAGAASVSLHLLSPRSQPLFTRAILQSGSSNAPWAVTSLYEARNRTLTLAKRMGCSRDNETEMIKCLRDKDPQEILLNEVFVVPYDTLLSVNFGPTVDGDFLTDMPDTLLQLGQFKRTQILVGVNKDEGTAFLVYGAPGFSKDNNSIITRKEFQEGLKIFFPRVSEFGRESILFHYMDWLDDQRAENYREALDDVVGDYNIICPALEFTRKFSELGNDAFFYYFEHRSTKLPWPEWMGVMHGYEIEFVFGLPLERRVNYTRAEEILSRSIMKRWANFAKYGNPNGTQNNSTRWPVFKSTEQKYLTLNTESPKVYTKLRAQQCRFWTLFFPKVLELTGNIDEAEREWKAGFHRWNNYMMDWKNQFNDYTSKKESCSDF

[2] = biological target: Cholinesterase (Equus caballus) (UniProt P81908); assay: Inhibition of equine serum BChE at 3 uM using butyrylthiocholine iodide as substrate preincubated for 20mins before the addition of substrate by Ellman's method
Sequence of Cholinesterase (Equus caballus) (P81908 whole entry): as above
Method in brief: (§2)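 Ellman assay: enzyme in Tris-HCl pH 8.0 with NaN3, plus DTNB (3 mM stock with NaCl and MgCl2), was preincubated with compound at 30 °C for 20 min. Thiocholine substrate was then added and absorbance at 415 nm recorded at 30 °C for 30 min at 1-min intervals, in triplicate. Residual DMSO below 0.5%.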

[3] = biological target: Carbonic anhydrase 2 (Bos taurus) (UniProt P00921); assay: Inhibition of bovine erythrocte carbonic anhydrase 2 at 3 uM
Sequence of Carbonic anhydrase 2 (Bos taurus) (P00921 2-260 limits assumed): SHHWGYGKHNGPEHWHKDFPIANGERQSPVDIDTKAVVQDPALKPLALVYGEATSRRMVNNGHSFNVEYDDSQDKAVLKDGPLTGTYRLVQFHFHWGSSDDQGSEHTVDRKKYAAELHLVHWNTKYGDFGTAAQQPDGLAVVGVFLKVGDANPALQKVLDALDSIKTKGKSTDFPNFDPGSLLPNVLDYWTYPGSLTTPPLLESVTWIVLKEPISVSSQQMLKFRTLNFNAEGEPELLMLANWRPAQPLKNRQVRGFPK

[4] = biological target: Acetylcholinesterase (Electrophorus electricus) (UniProt O42275); assay: Inhibition of Electrophorus electricus AChE at 3 uM using acetylthiocholine iodide as substrate preincubated for 20mins before the addition of substrate by Ellman's method; method in brief: as §2
Sequence of Acetylcholinesterase (Electrophorus electricus) (O42275 24-633 limits assumed): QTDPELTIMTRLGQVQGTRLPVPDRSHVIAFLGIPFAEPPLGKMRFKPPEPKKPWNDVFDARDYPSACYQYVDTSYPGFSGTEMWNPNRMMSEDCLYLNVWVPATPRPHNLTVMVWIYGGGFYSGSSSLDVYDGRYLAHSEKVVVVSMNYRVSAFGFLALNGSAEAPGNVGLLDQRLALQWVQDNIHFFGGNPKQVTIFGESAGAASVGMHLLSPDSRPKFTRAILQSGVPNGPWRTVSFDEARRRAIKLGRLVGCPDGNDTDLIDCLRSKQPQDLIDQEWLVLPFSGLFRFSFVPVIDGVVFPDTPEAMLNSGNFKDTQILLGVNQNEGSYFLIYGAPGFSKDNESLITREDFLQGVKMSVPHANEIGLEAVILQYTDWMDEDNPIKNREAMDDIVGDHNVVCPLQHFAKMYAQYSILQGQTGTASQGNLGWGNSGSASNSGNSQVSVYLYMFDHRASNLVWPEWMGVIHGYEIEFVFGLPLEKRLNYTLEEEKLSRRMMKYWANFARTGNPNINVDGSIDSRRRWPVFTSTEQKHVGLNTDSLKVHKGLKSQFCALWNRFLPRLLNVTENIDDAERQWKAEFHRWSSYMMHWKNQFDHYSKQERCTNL

[5] = biological target: Acetylcholinesterase (Electrophorus electricus) (UniProt O42275); assay: Mixed type inhibition of Electrophorus electricus AChE by Lineweaver-Burk plot analysis
Method in brief: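 Ellman kinetics at 30 °C in pH 8.0 Tris-HCl with DTNB. Enzyme plus inhibitor (3 concentrations and a water blank) was preincubated for 20 min, then ATChI was added at 0.9375, 0.625, 0.325 or 0.1875 mM. A415 was read every minute for 30 min, in triplicate. Mode, Ki and Ki' came from Lineweaver-Burk, Dixon and Cornish-Bowden plots.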

[6] = biological target: Cholinesterase (Equus caballus) (UniProt P81908); assay: Inhibition of equine serum BChE at 40 uM using butyrylthiocholine iodide as substrate preincubated for 20mins before the addition of substrate by Ellman's method; method in brief: as §2
[7] = biological target: Carbonic anhydrase 2 (Bos taurus) (UniProt P00921); assay: Inhibition of bovine erythrocte carbonic anhydrase 2 at 40 uM
[8] = biological target: Acetylcholinesterase (Electrophorus electricus) (UniProt O42275); conditions: 40 uM
Candida antarctica [9] = assay: Inhibition of Candida antarctica lipase at 40 uM using 4-NA as substrate preincubated for 20 mins before the addition of substrate
Method in brief: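 Candida antarctica lipase (stock 2.003 U/ml) in 50 mM Tris-HCl pH 8.0, preincubated with compound at 37 °C for 20 min. Reaction started with 4-NA; absorbance at 415 nm followed at 37 °C for 10 min at 1 min intervals. Relative inhibition taken as the ratio of linear-range slopes, compound over blank.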

[10] = biological target: Cholinesterase (Equus caballus) (UniProt P81908); assay: Mixed type inhibition of equine serum BChE by Lineweaver-Burk plot analysis
[11] = biological target: Acetylcholinesterase (Electrophorus electricus) (UniProt O42275); conditions: 10 uM
[12] = biological target: Cholinesterase (Equus caballus) (UniProt P81908); assay: Inhibition of equine serum BChE at 10 uM using butyrylthiocholine iodide as substrate preincubated for 20mins before the addition of substrate by Ellman's method; method in brief: as §2
[13] = biological target: Carbonic anhydrase 2 (Bos taurus) (UniProt P00921); assay: Inhibition of bovine erythrocte carbonic anhydrase 2 at 10 uM
Candida antarctica [14] = assay: Inhibition of Candida antarctica lipase at 10 uM using 4-NA as substrate preincubated for 20 mins before the addition of substrate; method in brief: as §1
[15] = Cytotoxic activity against mouse NIH/3T3 cells by SRB assay; format: cell-based; conditions: NIH3T3
Method in brief: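 Mouse embryonic fibroblasts grown as monolayers in RPMI 1640 with 10% heat-inactivated FBS and penicillin/streptomycin at 37 °C under 5% CO2. Cytotoxicity read by photometric sulforhodamine-B microculture colorimetric assay, reported as IC50.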

[16] = biological target: Carbonic anhydrase 2 (Bos taurus) (UniProt P00921); assay: Inhibition of bovine erythrocte carbonic anhydrase 2 at 5 uM
[17] = biological target: Cholinesterase (Equus caballus) (UniProt P81908); assay: Inhibition of equine serum BChE at 5 uM using butyrylthiocholine iodide as substrate preincubated for 20mins before the addition of substrate by Ellman's method; method in brief: as §2
Candida antarctica [18] = assay: Inhibition of Candida antarctica lipase at 5 uM using 4-NA as substrate preincubated for 20 mins before the addition of substrate; method in brief: as §1
[19] = biological target: Acetylcholinesterase (Electrophorus electricus) (UniProt O42275); assay: Inhibition of Electrophorus electricus AChE at 5 uM using acetylthiocholine iodide as substrate preincubated for 20mins before the addition of substrate by Ellman's method; method in brief: as §2

Compound	inhibition (Candida antarctica [1])	pIC50 (Acetylcholinesterase)	pKi (Acetylcholinesterase)	pKi (Cholinesterase)	inhibition [2]	inhibition [3]	inhibition [4]	Kiuc [5]	also measured
CCCCCCOC(=O)[C@]12CCC(C)(C)C[C@H]1C1=CC[C@@H]3[C@@]4(C)C[C@@H](O)[C@H](O)C(C)(C)[C@@H]4CC[C@@]3(C)[C@]1(C)CC2	0%	5.36	5.32	< 5.22	0%	0%	62%	5.11 µM	
CC1(C)CC[C@]2(C(=O)OCCCBr)CC[C@]3(C)C(=CC[C@@H]4[C@@]5(C)C[C@@H](O)[C@H](O)C(C)(C)[C@@H]5CC[C@]43C)[C@@H]2C1		4.51	4.46	< 4.10				24.4 µM	inhibition [6]: 16%; inhibition [7]: 1%; inhibition [8]: 39%; inhibition (Candida antarctica [9]): 18%
CC1(C)CC[C@]2(C(=O)O)CC[C@]3(C)C(=CC[C@@H]4[C@@]5(C)C[C@H](O)[C@H](O)C(C)(C)[C@@H]5CC[C@]43C)[C@@H]2C1 [AUGUSTIC ACID]			< 4.52	4.45					pIC50 (Cholinesterase): 4.78; Kiuc [10]: 10.6 µM
CCCOC(=O)[C@]12CCC(C)(C)C[C@H]1C1=CC[C@@H]3[C@@]4(C)C[C@@H](O)[C@H](O)C(C)(C)[C@@H]4CC[C@@]3(C)[C@]1(C)CC2	0%	5.06	4.77	< 5.22	0%	0%	56%	15.4 µM	
CC1(C)CC[C@]2(C(=O)OCCCI)CC[C@]3(C)C(=CC[C@@H]4[C@@]5(C)C[C@@H](O)[C@H](O)C(C)(C)[C@@H]5CC[C@]43C)[C@@H]2C1		4.99	5.22	< 4.70				13.4 µM	inhibition [11]: 51%; inhibition [12]: 0%; inhibition [13]: 6%; inhibition (Candida antarctica [14]): 0%
CC1(C)CC[C@]2(C(=O)O)CC[C@]3(C)C(=CC[C@@H]4[C@@]5(C)C[C@@H](O)[C@H](O)C(C)(C)[C@@H]5CC[C@]43C)[C@@H]2C1 [MASLINIC ACID]			< 4.00	< 4.00					pIC50 [15]: 4.78
CC1(C)CC[C@]2(C(=O)OCCCCCl)CC[C@]3(C)C(=CC[C@@H]4[C@@]5(C)C[C@@H](O)[C@H](O)C(C)(C)[C@@H]5CC[C@]43C)[C@@H]2C1		4.98	5.77	< 5.00					inhibition [16]: 0%; inhibition [17]: 0%; inhibition (Candida antarctica [18]): 0%; inhibition [19]: 79%
CC1(C)CC[C@]2(C(=O)OC/C=C\CCl)CC[C@]3(C)C(=CC[C@@H]4[C@@]5(C)C[C@@H](O)[C@H](O)C(C)(C)[C@@H]5CC[C@]43C)[C@@H]2C1		4.75	4.65	< 4.10				9.38 µM	inhibition [6]: 7%; inhibition [7]: 1%; inhibition [8]: 79%; inhibition (Candida antarctica [9]): 0%
CC1(C)CC[C@]2(C(=O)OCc3ccc(Cl)cc3Cl)CC[C@]3(C)C(=CC[C@@H]4[C@@]5(C)C[C@@H](O)[C@H](O)C(C)(C)[C@@H]5CC[C@]43C)[C@@H]2C1	0%	5.33	5.69	< 5.22	0%	0%	43%	9.24 µM	pIC50 [15]: 4.76
